The campaign covered roughly 330,000 compounds. About 2,400 (0.73%) were called active. What follows is part of a selection rich in actives, with near analogues and random picks from the rest. Values without a mark were called inactive. The calls were made as follows: active = inhibition of at least 40% at 20 µM; inactive = the rest.
What follows are molecules tested against Apoptotic protease-activating factor 1 (Homo sapiens) (UniProt O14727) (assay: blockers of Apaf-1-driven caspase-3 activation – biochemical, DEVD-Rh110 fluorescence, uHTS, primary screen (AID 489030;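 also: plate controls were DMSO wells for no effect and DEVD-CHO caspase inhibitor wells for full effect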)). Conditions: reconstituted apoptosome caspase-3 activity, at 20 µM, active compounds read high.
Sequence of Apoptotic protease-activating factor 1 (Homo sapiens) (O14727 whole entry, looked up): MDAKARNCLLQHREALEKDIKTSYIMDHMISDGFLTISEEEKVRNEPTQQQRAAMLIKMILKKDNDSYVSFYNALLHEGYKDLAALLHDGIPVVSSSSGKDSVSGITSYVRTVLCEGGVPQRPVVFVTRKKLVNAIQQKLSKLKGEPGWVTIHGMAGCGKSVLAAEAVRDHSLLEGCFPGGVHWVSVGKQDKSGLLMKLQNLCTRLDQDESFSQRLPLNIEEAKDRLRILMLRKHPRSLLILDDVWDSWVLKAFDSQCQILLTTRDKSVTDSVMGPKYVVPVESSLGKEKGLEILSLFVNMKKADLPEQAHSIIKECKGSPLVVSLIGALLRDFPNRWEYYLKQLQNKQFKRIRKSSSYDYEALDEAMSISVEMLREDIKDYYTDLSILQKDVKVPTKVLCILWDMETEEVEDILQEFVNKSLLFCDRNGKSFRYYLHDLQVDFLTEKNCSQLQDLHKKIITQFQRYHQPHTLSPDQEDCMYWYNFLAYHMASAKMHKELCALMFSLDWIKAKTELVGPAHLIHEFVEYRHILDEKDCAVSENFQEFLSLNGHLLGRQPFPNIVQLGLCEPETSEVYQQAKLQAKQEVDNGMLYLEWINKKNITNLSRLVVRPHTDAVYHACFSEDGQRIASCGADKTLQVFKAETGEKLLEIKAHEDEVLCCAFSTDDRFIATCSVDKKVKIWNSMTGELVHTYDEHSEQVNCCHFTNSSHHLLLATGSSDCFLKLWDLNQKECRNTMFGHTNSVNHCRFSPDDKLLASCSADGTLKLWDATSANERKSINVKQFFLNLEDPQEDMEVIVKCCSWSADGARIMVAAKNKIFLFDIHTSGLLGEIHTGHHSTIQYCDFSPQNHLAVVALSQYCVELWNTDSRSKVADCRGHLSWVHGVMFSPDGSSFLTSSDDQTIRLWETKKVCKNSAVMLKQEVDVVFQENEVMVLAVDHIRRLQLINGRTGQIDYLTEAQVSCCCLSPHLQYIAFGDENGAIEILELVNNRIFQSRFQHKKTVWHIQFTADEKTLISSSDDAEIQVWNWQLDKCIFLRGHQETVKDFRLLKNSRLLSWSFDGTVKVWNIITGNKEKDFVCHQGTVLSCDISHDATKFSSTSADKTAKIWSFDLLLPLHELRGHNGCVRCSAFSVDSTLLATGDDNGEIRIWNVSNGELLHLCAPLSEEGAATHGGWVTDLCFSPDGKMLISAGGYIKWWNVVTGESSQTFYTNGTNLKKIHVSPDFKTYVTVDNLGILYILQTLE
Method in brief: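 System: reconstituted apoptosome with Apaf-1, cytochrome c, caspase-9, procaspase-3, dATP; Signal: Rh110 fluorescence intensity; Schedule: 30 min compound preincubation, 50 min activation, room temperature; Reagent: cytochrome c trigger plus (Z-DEVD)2-Rh110 caspase-3 substrate.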

With O=C1NNC(c2ccccc2)=N/C1=C\c1ccc(Cl)cc1 the inhibition was 50.6% (active).
For CCn1cc(CN2CCC(C(=O)Nc3cccc(-c4cccc(Cl)c4)c3)CC2)c(C)n1, the inhibition was 40.5% (active).
With CCOC(=O)c1ccc(Nc2cc3ccccc3c(=O)[nH]2)cc1 the inhibition was 92.5% (active).
In the case of CC(NC(=O)c1ccccc1SCC(=O)N1CCCC1)c1ccccc1 (stereo unspecified), the inhibition is reported as 41.6% (active).
In the case of CCOc1c(Br)cc(/C=C2\C(=O)N(CCC#N)N=C2C)cc1OC, the inhibition is reported as 75.9% (active).
CCCCNC(=O)C(C)N(CCN(C)C)C(=O)CCCCCN1C(=O)NC(c2ccc(Cl)cc2)C(C(=O)OCc2ccccc2)=C1C (stereo unspecified) was tested, and the inhibition was 67.1% (active).
CCCCNC(=O)C(C)N(CCN(C)C)C(=O)CCCN1C(=O)NC(c2ccc(Cl)cc2)C(C(=O)OCc2ccccc2)=C1C (stereo unspecified) was tested, and the inhibition was 57.1% (active).
O=C(CCNS(=O)(=O)c1ccccc1)NCCSc1ccc(Br)cc1 was tested, and the inhibition was 58.6% (active).
CC[N+](C)(CC)CCC[n+]1c(-c2ccccc2)c2cc(N)ccc2c2ccc(N)cc21 was tested, and the inhibition was 98.2% (active).
CCOC(=O)N1CCC(NC(=O)C(C)n2c3ccccc3c3cnn(C)c(=O)c32)CC1 (stereo unspecified) was tested, and the inhibition was 44.6% (active).
For Cc1ccc2nc(N3CCN(C(=O)c4ccco4)CC3)sc2c1, the inhibition was 41.9% (active).
For Cc1oc2c(c1C(=O)N1CCOCC1)C(=O)c1ccccc1C2=O, the inhibition was 65.9% (active).
For c1ccc(CSc2nnc(-c3ccco3)c(-c3ccco3)n2)cc1, the inhibition was 49.6% (active).
For Clc1ccccc1CSc1nnc(-c2ccco2)c(-c2ccco2)n1, the inhibition was 49.9% (active).
Cc1ccc(C(=O)N/N=C\c2cc(Br)c(Br)o2)cn1 was tested, and the inhibition was 75.4% (active).
With Cc1cc(N2CCCC2)ccc1NC(=O)COc1ccc(Cl)cc1 the inhibition was 62.2% (active).
In the case of Cc1ccc2c(c1)C1CN(C)CCC1N2S(=O)(=O)c1ccc(Oc2ccc([N+](=O)[O-])cc2)cc1 (stereo unspecified), the inhibition is reported as 59.9% (active).
For CCN(CC)CCOc1ccc2c(c1)C(=NNC(=O)c1ccccn1)c1cc(OCCN(CC)CC)ccc1-2, the inhibition was 52.5% (active).
CCC(=O)Nc1c(S(=O)(=O)c2ccccc2)c2nc3ccccc3nc2n1Cc1ccccc1 was tested, and the inhibition was 49.2% (active).

First: Cc1ccc(Cl)c(OCC(=O)N(C)CC(=O)Nc2ccc(N3CCOCC3)cc2)c1
Second: CCC(=O)c1ccc(OCC(=O)Nc2ccc(N3CCCCC3)cc2)cc1
The inhibition of the first is higher: 7.19% for the first, -8.58% for the second.

Compared with COC(=O)c1ccc(COC(=O)C2CCN(S(=O)(=O)c3c(Cl)cccc3Cl)CC2)o1, O=C(Nc1ccccc1C(=O)O)c1cc(S(=O)(=O)N2CCCCC2)cs1 is lower in inhibition: 0.83% for the first, -2.29% for the second.

Going from O=C(Nc1cccc(-c2cccc(Cl)c2)c1)C1CCN(C2CCC2)CC1 to CCn1cc(CN2CCC(C(=O)Nc3cccc(-c4cccc(Cl)c4)c3)CC2)cn1, the inhibition rises from 25.3% to 33.8%.

Compared with COc1ccccc1N1CCN(C(=O)CSc2ncnc3c2cnn3-c2ccc(C)c(C)c2)CC1, COc1ccc(N2CCN(C(=O)c3cn(C)c4ccc(S(=O)(=O)N5CCOCC5)cc4c3=O)CC2)cc1 is lower in inhibition: -2.97% for the first, -4.77% for the second.

First: COc1cccc(-n2c(N)cc(=O)nc2SCC(=O)Nc2cc(C)on2)c1
Second: Cc1cc(NC(=O)C(C)SCC(=O)Nc2ccccc2N2CCCCC2)no1 (stereo unspecified)
The inhibition of the first is lower: 0.469% for the first, 18.8% for the second.

First: CCCCN1C(=S)NC[C@@H]1C(C)CC (stereo partly specified)
Second: CCCCN(CC)CCNC(=O)c1[nH]c(C)c(C(C)=O)c1C
The inhibition of the first is lower: 1.66% for the first, 2.1% for the second.

First: COc1ccccc1C(=O)N1C(CC(=O)Nc2ccccc2C)C(=O)NC2CCCCC21 (stereo unspecified)
Second: CN(CC(=O)Nc1ccccc1Cl)C(=O)c1ccccc1SCC(=O)N1CCCC1
The inhibition of the first is lower: -7.88% for the first, -3.37% for the second.

First: CCOC(=O)Cc1cc(=O)[nH]c(/N=C(\N)Nc2ccc(OC)cc2)n1
Second: CCOC(=O)c1ccc(NC(=O)c2c(N)n(C)c(=O)[nH]c2=O)cc1
The inhibition of the first is higher: -3.54% for the first, -13.8% for the second.

First: CCOC(=O)c1ccc(NC(=O)c2c(NCc3ccccc3)[nH]c(=O)[nH]c2=O)cc1
Second: COC(=O)c1ccc(NC(=O)c2cc3c(CO)cnc(C)c3oc2=Nc2cccc(C(N)=O)c2)cc1
The inhibition of the first is higher: 3.08% for the first, -28.9% for the second.

First: COc1ccc(/C=C/c2c(-c3cccc(C)c3)oc3ccc(-c4ccc5c(c4)OCO5)cc23)cc1
Second: COc1cc(OC)cc(-c2c(-c3cccs3)c3cc(-c4ccc(OC)cc4F)ccc3n2C)c1
The inhibition of the first is lower: -2.24% for the first, 11.7% for the second.

Going from CC(C)N(Cc1ccccc1)C(=O)COC(=O)c1ccccc1SCC(=O)N1CCCC1 to COc1ccccc1C(=O)NCCC(=O)N(C)Cc1cccnc1, the inhibition falls from 1.56% to -4.28%.

Compared with Cc1ccc(NC2=NC(c3ccccc3)n3c(nc(C)cc3=O)N2)cc1 (stereo unspecified), Cc1ccc(NC(=O)C(C)c2cccc(C(=O)c3ccccc3)c2)cc1 (stereo unspecified) is lower in inhibition: 5.19% for the first, -10.9% for the second.

Going from COc1ccc(C2=NS(=O)(=O)N(C)C(C(=O)NC(C)c3ccccc3)=C2)cc1 (stereo unspecified) to Cc1ccc(C(=O)N/N=C/c2cccc3ccccc23)cn1, the inhibition falls from 1.57% to -7.7%.

Going from C=CCOc1c(Br)cc(/C=N\n2nnnc2N)cc1OC to Nc1nnnn1/N=C/c1cccc(Br)c1, the inhibition rises from 2.56% to 8.14%.

Going from COc1cc(/C=C2/C(=O)NN(c3cccc(Cl)c3)C2=O)cc(Br)c1O to COc1cc2ccccc2cc1C(=O)N1CCOCC1, the inhibition falls from 5.53% to -7.91%.

Compared with COc1ccc(CCN2CC(C(=O)NCCN3CCNC3=O)CCC2=O)cc1 (stereo unspecified), COc1ccc2nc(N3CCN(C(=O)c4ccc([N+](=O)[O-])o4)CC3)sc2c1 is higher in inhibition: 0.96% for the first, 4.35% for the second.

First: CC1=C(C(=O)OC(C)(C)C)C(c2ccc(Br)cc2)NC(=O)N1CCCC(=O)O (stereo unspecified)
Second: CC1=C(C(=O)OCc2ccccc2)C(c2ccc(C(F)(F)F)cc2)NC(=O)N1CCCCCC(=O)O (stereo unspecified)
The inhibition of the first is lower: -6.71% for the first, 19.6% for the second.

Going from CCN1C(=O)N[C@@H](c2ccccc2)C(C(=O)OC)=C1C to COC(=O)CCCCCN1C(=O)NC(c2ccc(-c3ccccc3)cc2)C(C(=O)OCc2ccccc2)=C1C (stereo unspecified), the inhibition rises from -2.25% to 19.3%.

Going from CCCOC(=O)c1c(NC(=O)c2cnn3c2NC(c2ccccc2)CC3C(F)(F)F)sc2c1CCCC2 (stereo unspecified) to CCOC(=O)N1CCC(NC(=O)Cc2cn(C)c3ccccc23)CC1, the inhibition rises from -7.9% to 3.3%.

Going from NC(=O)c1ccc(-c2csnn2)cc1 to CC(C)(C)NC(=O)CN(C(=O)c1csnn1)c1ccccc1-c1ccccc1, the inhibition rises from -3.94% to -0.459%.

Compared with COc1ccc(-n2nc(C(=O)Nc3cc(OC)c(OC)c(OC)c3)c3ccccc3c2=O)c(OC)c1, COc1cc(NC(=O)CCS(=O)(=O)c2ccc3c(c2)oc(=O)n3C)cc(OC)c1 is lower in inhibition: 28.5% for the first, -0.825% for the second.

First: O=C(CCNS(=O)(=O)c1ccccc1)NCCCc1ccccc1
Second: Cc1ccc(OCCNC(=O)CCNS(=O)(=O)c2ccc(Br)cc2)cc1
The inhibition of the first is lower: 4.81% for the first, 11.6% for the second.

First: CCCc1c(C)nc2c(Br)cccc2c1Cl
Second: CCc1nnc(SCc2cccc(F)c2)nc1CC
The inhibition of the first is lower: -2.72% for the first, 14.3% for the second.

Going from CCOC(=O)N1CCC(NC(=O)CCc2cn(C)c3ccccc23)CC1 to CCOC(=O)c1ccc2c(c1)nc(SCC(=O)NC(C)C)n2CC, the inhibition falls from 0.184% to -14.5%.

Compared with Cc1ccc2nc(N3C(=O)C(O)=C(C(=O)c4ccco4)C3c3cccc(O)c3)sc2c1 (stereo unspecified), O=C(CC1N=C2c3ccccc3N=C(SCc3ccccc3Cl)N2C1=O)NCc1ccco1 (stereo unspecified) is higher in inhibition: 9.5% for the first, 21.1% for the second.

First: CN(C)/C=C(\C#N)C(=O)c1cccnc1Oc1ccc(F)cc1F
Second: C/C(=N\NC(=O)c1ccccc1F)c1ccccn1
The inhibition of the first is lower: -17.9% for the first, -4.33% for the second.

Compared with O=C(c1snnc1-c1ccccc1)N1CCOCC1, O=C(OCc1ccccc1F)c1ccc2c(c1)OCCO2 is higher in inhibition: -11.7% for the first, 9.05% for the second.

First: Clc1ccc(CSc2nnc3c(n2)[nH]c2ccccc23)cc1
Second: Cc1ccc(S(=O)(=O)c2c(N)n(C)c3nc4ccccc4nc23)cc1
The inhibition of the first is higher: 11.3% for the first, -405% for the second.

Compared with S=C(NCc1ccco1)NCc1ccccc1Cl, Cc1c(NS(=O)(=O)c2cc(C(=O)NCCc3ccc(F)cc3)cc(Cl)c2Cl)c(=O)n(-c2ccccc2)n1C is higher in inhibition: 10.3% for the first, 16% for the second.

Compared with O=C(N/N=C\c1cc(Br)c(Br)o1)C1COc2ccccc2O1 (stereo unspecified), Cc1cnc(NC(=O)c2ccccn2)s1 is lower in inhibition: 6.95% for the first, -31.2% for the second.

First: CCOC(=O)CCC(=O)OCC(=O)NC(C)C1CC2CCC1C2 (stereo unspecified)
Second: O=C(NC1CCCC1)C(c1c(F)cccc1Cl)N(C(=O)c1csnn1)C1CC1 (stereo unspecified)
The inhibition of the first is lower: 3.06% for the first, 6.38% for the second.

Going from CC(=O)N1N=C(c2ccncc2)OC1(Cc1ccccc1)Cc1ccccc1 to O=C(O/N=C(/c1ccccc1)c1ccncc1)c1ccccc1[N+](=O)[O-], the inhibition falls from 3.9% to -9.34%.

Going from Cc1cc(C)cc(OCC(=O)Nc2ccc(N3CCOCC3)cc2N2CCOCC2)c1 to CS(=O)(=O)N(CC(=O)N1CCN(c2ccc(F)cc2)CC1)C1CCCCC1, the inhibition falls from 21.9% to -2.79%.

Compared with Cc1ccc2c(c1)C1CN(C)CCC1N2C(=S)Nc1ccc(OC(F)F)cc1 (stereo unspecified), Cc1ccc2c(c1)C1CN(C)CCC1N2S(=O)(=O)c1cccc(F)c1 (stereo unspecified) is higher in inhibition: -7.03% for the first, 1.11% for the second.

First: CCC(CC)c1nnc(NC(=O)C2=COCCO2)s1
Second: Cc1ccc2c(Cl)c(C(=O)NCCCn3ccnc3)sc2c1
The inhibition of the first is lower: 3.27% for the first, 10.1% for the second.

Going from Cc1cc(C)c(NC(=S)N2CCCC2C(=O)O)c(C)c1 (stereo unspecified) to CCN(CC)CCn1c(N)c(S(=O)(=O)c2ccccc2)c2nc3ccccc3nc21, the inhibition rises from -0.801% to 12%.

— PubChem BioAssay AID489030 (Sanford-Burnham Center for Chemical Genomics, 2010)
